Converted amounts (≈) assume the structure as drawn.
Tests used:
Format in all cases: functional
Streptococcus pneumoniae [1] = assay: Antimicrobial activity against Streptococcus pneumoniae isolate 3791 by agar dilution method
Summary of the method: (§1)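 Agar dilution MIC on Mueller-Hinton agar with 5% sheep blood, inocula 10^4 CFU/spot; amoxicillin-clavulanate combined 1:2; S. pneumoniae ATCC 49619 quality control each run.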

Streptococcus pneumoniae [2] = assay: Antimicrobial activity against Streptococcus pneumoniae isolate 3260 by agar dilution method
Streptococcus pneumoniae [3] = assay: Antimicrobial activity against Streptococcus pneumoniae 10 by time-kill analysis
Summary of the method: (§2)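 Time-kill in cation-adjusted Mueller-Hinton broth with 5% lysed horse blood; inocula 5 × 105 to 5 × 10^6 CFU/ml; drugs at MIC, 2× and 4× MIC; 35°C shaking water bath; viable counts at 0, 3, 6, 12, 24 h. Bactericidal = ≥3 log10 CFU/ml (99.9%) drop from original inoculum; 90%/99%/99.9% killing scored per strain.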

Streptococcus pneumoniae [4] = assay: Antimicrobial activity against Streptococcus pneumoniae isolate 1424 by agar dilution method; summary of the method: as §1
Streptococcus pneumoniae [5] = assay: Antimicrobial activity against Streptococcus pneumoniae isolate 37 by agar dilution method; summary of the method: as §1
Streptococcus pneumoniae [6] = assay: Antimicrobial activity against Streptococcus pneumoniae isolate 4755 by agar dilution method; summary of the method: as §1
Streptococcus pneumoniae [7] = assay: Antimicrobial activity against Streptococcus pneumoniae isolate 1055 by agar dilution method
Streptococcus pneumoniae [8] = assay: Antimicrobial activity against Streptococcus pneumoniae isolate 2880 by agar dilution method; summary of the method: as §1
Streptococcus pneumoniae [9] = assay: Antimicrobial activity against Streptococcus pneumoniae isolate 1394 by agar dilution method
Streptococcus pneumoniae [10] = assay: Antimicrobial activity against Streptococcus pneumoniae isolate 3275 by agar dilution method; summary of the method: as §1
Streptococcus pneumoniae [11] = assay: Antimicrobial activity against penicillin-resistant Streptococcus pneumoniae by agar dilution method; summary of the method: as §1
Streptococcus pneumoniae [12] = assay: Antimicrobial activity against Streptococcus pneumoniae isolate 3263 by agar dilution method
Streptococcus pneumoniae [13] = assay: Antimicrobial activity against Streptococcus pneumoniae 1 by time-kill analysis
Summary of the method: as §2, with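 “12 and” for “12,”, “if” for “=”, “reduction” for “drop”, “90% and 99%” for “90%/99%/99.9%”, “also scored.” for “scored per strain.”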

Streptococcus pneumoniae [14] = assay: Antimicrobial activity against Streptococcus pneumoniae isolate 2617 by agar dilution method; summary of the method: as §1
Streptococcus pneumoniae [15] = assay: Antimicrobial activity against Streptococcus pneumoniae 11 by time-kill analysis; summary of the method: as §2
Streptococcus pneumoniae [16] = assay: Antimicrobial activity against Streptococcus pneumoniae 12 by time-kill analysis; summary of the method: as §2
Streptococcus pneumoniae [17] = assay: Antimicrobial activity against Streptococcus pneumoniae 8 by time-kill analysis; summary of the method: as §2
Streptococcus pneumoniae [18] = assay: Antimicrobial activity against Streptococcus pneumoniae isolate 4747 by agar dilution method; summary of the method: as §1
Streptococcus pneumoniae [19] = assay: Antimicrobial activity against penicillin-intermediate Streptococcus pneumoniae by agar dilution method
Streptococcus pneumoniae [20] = assay: Antimicrobial activity against Streptococcus pneumoniae 6 by time-kill analysis; summary of the method: as §2
Streptococcus pneumoniae [21] = assay: Antimicrobial activity against Streptococcus pneumoniae isolate 3282 by agar dilution method
Streptococcus pneumoniae [22] = assay: Antimicrobial activity against Streptococcus pneumoniae isolate 1146 by agar dilution method; summary of the method: as §1
Streptococcus pneumoniae [23] = assay: Antimicrobial activity against Streptococcus pneumoniae isolate 3455 by agar dilution method
Streptococcus pneumoniae [24] = assay: Antimicrobial activity against Streptococcus pneumoniae 4 by time-kill analysis; summary of the method: as §2
Streptococcus pneumoniae [25] = assay: Antimicrobial activity against Streptococcus pneumoniae isolate 2686 by agar dilution method; summary of the method: as §1
Streptococcus pneumoniae [26] = assay: Antimicrobial activity against Streptococcus pneumoniae 3 by time-kill analysis; summary of the method: as §2
Streptococcus pneumoniae [27] = assay: Antimicrobial activity against Streptococcus pneumoniae isolate 3374 by agar dilution method; summary of the method: as §1
Streptococcus pneumoniae [28] = assay: Antimicrobial activity against Streptococcus pneumoniae isolate 3481 by agar dilution method; summary of the method: as §1
Streptococcus pneumoniae [29] = assay: Antimicrobial activity against Streptococcus pneumoniae isolate 1147 by agar dilution method; summary of the method: as §1
Streptococcus pneumoniae [30] = assay: Antimicrobial activity against Streptococcus pneumoniae isolate 1384 by agar dilution method; summary of the method: as §1
Streptococcus pneumoniae [31] = assay: Antimicrobial activity against Streptococcus pneumoniae isolate 24 by agar dilution method
Streptococcus pneumoniae [32] = assay: Antimicrobial activity against Streptococcus pneumoniae isolate 3458 by agar dilution method
Streptococcus pneumoniae [33] = assay: Antimicrobial activity against Streptococcus pneumoniae 5 by time-kill analysis
Summary of the method: as §2, with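 “12 and” for “12,”, “if” for “=”, “reduction” for “drop”, “90% and 99%” for “90%/99%/99.9%”, “also scored.” for “scored per strain.”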

Streptococcus pneumoniae [34] = assay: Antimicrobial activity against Streptococcus pneumoniae isolate 33 by agar dilution method; summary of the method: as §1
Streptococcus pneumoniae [35] = assay: Antimicrobial activity against Streptococcus pneumoniae isolate 3681 by agar dilution method; summary of the method: as §1
Streptococcus pneumoniae [36] = assay: Antimicrobial activity against Streptococcus pneumoniae isolate 2688 by agar dilution method; summary of the method: as §1
Streptococcus pneumoniae [37] = assay: Antimicrobial activity against Streptococcus pneumoniae 7 by time-kill analysis; summary of the method: as §2
Streptococcus pneumoniae [38] = assay: Antimicrobial activity against Streptococcus pneumoniae isolate 2874 by agar dilution method; summary of the method: as §1
Streptococcus pneumoniae [39] = assay: Antimicrobial activity against Streptococcus pneumoniae isolate 3412 by agar dilution method; summary of the method: as §1
Streptococcus pneumoniae [40] = assay: Antimicrobial activity against Streptococcus pneumoniae isolate 3587 by agar dilution method
Streptococcus pneumoniae [41] = assay: Antimicrobial activity against Streptococcus pneumoniae 9 by time-kill analysis
Summary of the method: as §2, with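 “12 and” for “12,”, “if” for “=”, “reduction” for “drop”, “90% and 99%” for “90%/99%/99.9%”, “also scored.” for “scored per strain.”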

Streptococcus pneumoniae [42] = assay: Antimicrobial activity against Streptococcus pneumoniae 2 by time-kill analysis; summary of the method: as §2
Streptococcus pneumoniae [43] = assay: Antimicrobial activity against penicillin-susceptible Streptococcus pneumoniae by agar dilution method
Streptococcus pneumoniae [44] = assay: Antimicrobial activity against Streptococcus pneumoniae isolate 1564 by agar dilution method
Streptococcus pneumoniae [45] = assay: Antimicrobial activity against Streptococcus pneumoniae 19A by agar dilution method; summary of the method: as §1
Streptococcus pneumoniae [46] = assay: Antimicrobial activity against Streptococcus pneumoniae isolate 3346 by agar dilution method
Streptococcus pneumoniae [47] = assay: Antimicrobial activity against Streptococcus pneumoniae isolate 1397 by agar dilution method; summary of the method: as §1

For `CO/N=C(\C(=O)N[C@@H]1C(=O)N2C(C(=O)O)=C(CSc3nc(=O)c(O)nn3C)CS[C@H]12)c1csc(N)n1` [CEFTRIAXONE], the MIC (Streptococcus pneumoniae [1]) was 1 µg/mL (≈ 1.8 µM), the MIC (Streptococcus pneumoniae [2]) was 0.5 µg/mL (≈ 0.902 µM) and the MIC (Streptococcus pneumoniae [3]) was 0.12 µg/mL (≈ 0.216 µM). For the same compound, the MIC (Streptococcus pneumoniae [4]) was 4 µg/mL (≈ 7.21 µM), the MIC (Streptococcus pneumoniae [5]) was 2 µg/mL (≈ 3.61 µM) and the MIC (Streptococcus pneumoniae [6]) was 2 µg/mL (≈ 3.61 µM). For the same compound, the MIC (Streptococcus pneumoniae [7]) was 1 µg/mL (≈ 1.8 µM), the MIC (Streptococcus pneumoniae [8]) was 0.5 µg/mL (≈ 0.902 µM) and the MIC (Streptococcus pneumoniae [9]) was 4 µg/mL (≈ 7.21 µM). For the same compound, the MIC (Streptococcus pneumoniae [10]) was 0.25 µg/mL (≈ 0.451 µM), the MIC50 (Streptococcus pneumoniae [11]) was 1 µg/mL (≈ 1.8 µM) and the MIC90 (Streptococcus pneumoniae [11]) was 2 µg/mL (≈ 3.61 µM). It also gave an MIC (Streptococcus pneumoniae [12]) of 1 µg/mL (≈ 1.8 µM), an MIC (Streptococcus pneumoniae [13]) of 0.03 µg/mL (≈ 0.0541 µM) and an MIC (Streptococcus pneumoniae [14]) of 1 µg/mL (≈ 1.8 µM). The MIC (Streptococcus pneumoniae [15]) was 4 µg/mL (≈ 7.21 µM), the MIC (Streptococcus pneumoniae [16]) was 1 µg/mL (≈ 1.8 µM) and the MIC (Streptococcus pneumoniae [17]) was 2 µg/mL (≈ 3.61 µM). For the same compound, the MIC (Streptococcus pneumoniae [18]) was 2 µg/mL (≈ 3.61 µM), the MIC50 (Streptococcus pneumoniae [19]) was 0.125 µg/mL (≈ 0.225 µM) and the MIC90 (Streptococcus pneumoniae [19]) was 1 µg/mL (≈ 1.8 µM). For the same compound, the MIC (Streptococcus pneumoniae [20]) was 0.12 µg/mL (≈ 0.216 µM), the MIC (Streptococcus pneumoniae [21]) was 0.5 µg/mL (≈ 0.902 µM) and the MIC (Streptococcus pneumoniae [22]) was 2 µg/mL (≈ 3.61 µM). It also gave an MIC (Streptococcus pneumoniae [23]) of 1 µg/mL (≈ 1.8 µM), an MIC (Streptococcus pneumoniae [24]) of 4 µg/mL (≈ 7.21 µM) and an MIC (Streptococcus pneumoniae [25]) of 2 µg/mL (≈ 3.61 µM). The MIC (Streptococcus pneumoniae [26]) was 0.25 µg/mL (≈ 0.451 µM), the MIC (Streptococcus pneumoniae [27]) was 1 µg/mL (≈ 1.8 µM) and the MIC (Streptococcus pneumoniae [28]) was 2 µg/mL (≈ 3.61 µM). It also gave an MIC (Streptococcus pneumoniae [29]) of 2 µg/mL (≈ 3.61 µM), an MIC (Streptococcus pneumoniae [30]) of 2 µg/mL (≈ 3.61 µM) and an MIC (Streptococcus pneumoniae [31]) of 2 µg/mL (≈ 3.61 µM). It also gave an MIC (Streptococcus pneumoniae [32]) of 1 µg/mL (≈ 1.8 µM), an MIC (Streptococcus pneumoniae [33]) of 4 µg/mL (≈ 7.21 µM) and an MIC (Streptococcus pneumoniae [34]) of 1 µg/mL (≈ 1.8 µM). It also gave an MIC (Streptococcus pneumoniae [35]) of 1 µg/mL (≈ 1.8 µM), an MIC (Streptococcus pneumoniae [36]) of 4 µg/mL (≈ 7.21 µM) and an MIC (Streptococcus pneumoniae [37]) of 2 µg/mL (≈ 3.61 µM). For the same compound, the MIC (Streptococcus pneumoniae [38]) was 2 µg/mL (≈ 3.61 µM), the MIC (Streptococcus pneumoniae [39]) was 2 µg/mL (≈ 3.61 µM) and the MIC (Streptococcus pneumoniae [40]) was 1 µg/mL (≈ 1.8 µM). The MIC (Streptococcus pneumoniae [41]) was 0.12 µg/mL (≈ 0.216 µM), the MIC (Streptococcus pneumoniae [42]) was 0.016 µg/mL (≈ 0.0289 µM) and the MIC50 (Streptococcus pneumoniae [43]) was 0.03 µg/mL (≈ 0.0541 µM). For the same compound, the MIC90 (Streptococcus pneumoniae [43]) was 0.06 µg/mL (≈ 0.108 µM), the MIC (Streptococcus pneumoniae [44]) was > 8 µg/mL and the MIC50 (Streptococcus pneumoniae [45]) was 2 µg/mL (≈ 3.61 µM). It also gave an MIC90 (Streptococcus pneumoniae [45]) of 2 µg/mL (≈ 3.61 µM), an MIC (Streptococcus pneumoniae [46]) of 1 µg/mL (≈ 1.8 µM) and an MIC (Streptococcus pneumoniae [47]) of 4 µg/mL (≈ 7.21 µM).
